Experimental data published in publication PMC12435242 (Proceedings of the National Academy of Sciences of the …, 2025).

How the values were obtained:
SV2A [1] = molecular target: SV2A (Homo sapiens, UniProt Q7L0J3); assay: 3H-UCB-J binding with or without UCB1244283; settings: Kd of 3H-UCB-J binding to SV2A
[2] = system: SV2A compared to SV2B and SV2C; settings: cited from earlier work
[3] = molecular target: wild-type SV2A (SV2AΔ64-mVenus) (Homo sapiens, UniProt Q7L0J3); assay: 3H-LEV filter binding, concentration-response of UCB1244283
Chain of wild-type SV2A (SV2AΔ64-mVenus) (Q7L0J3 65-742 limits assumed, stated change not applied): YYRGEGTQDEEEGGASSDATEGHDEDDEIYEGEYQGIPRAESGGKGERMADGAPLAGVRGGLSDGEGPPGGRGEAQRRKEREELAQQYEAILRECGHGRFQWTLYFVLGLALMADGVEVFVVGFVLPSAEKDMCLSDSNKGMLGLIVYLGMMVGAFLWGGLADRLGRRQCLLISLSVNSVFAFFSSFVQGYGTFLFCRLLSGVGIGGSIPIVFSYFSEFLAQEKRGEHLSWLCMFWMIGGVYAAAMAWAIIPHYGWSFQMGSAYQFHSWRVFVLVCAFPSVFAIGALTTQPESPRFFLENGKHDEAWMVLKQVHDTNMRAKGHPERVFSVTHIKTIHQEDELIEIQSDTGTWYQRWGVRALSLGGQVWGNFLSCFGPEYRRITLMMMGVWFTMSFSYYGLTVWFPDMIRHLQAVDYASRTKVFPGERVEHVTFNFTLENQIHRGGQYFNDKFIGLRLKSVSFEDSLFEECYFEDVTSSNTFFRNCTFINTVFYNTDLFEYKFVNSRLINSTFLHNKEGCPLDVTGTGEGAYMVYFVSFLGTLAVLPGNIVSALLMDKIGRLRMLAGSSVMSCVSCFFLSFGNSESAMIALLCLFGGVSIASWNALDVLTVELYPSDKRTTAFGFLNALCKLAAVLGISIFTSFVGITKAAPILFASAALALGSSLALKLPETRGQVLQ
Method in brief: (§1)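 Human SV2AΔ64 (C-terminal mVenus/TwinStrep/His10), wild-type or point mutant, PEI-transfected into suspension tsA201 cells. Membranes harvested 48–60 h later and loaded at equal SV2A by FSEC. Incubated 45 min on ice with 3.3 µM 3H-LEV and test compound 1 nM–30 µM; nonspecific binding defined with 1 mM PSL. PEI-soaked glass-fibre filtration, scintillation counting. EC50 by three-parameter log(agonist) fit; triplicate; mean ± SEM.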

SV2A-F184A = SV2A-F184A (Homo sapiens, UniProt Q7L0J3, F184A); assay: as above
Chain of SV2A-F184A (Q7L0J3 65-742 F184A limits assumed): as the sequence (Q7L0J3 65-742 limits assumed, stated change not applied) above, with F120A counted along it
Method in brief: as §1

SV2A-F188A = SV2A-F188A (Homo sapiens, UniProt Q7L0J3, F188A); assay: as above
Chain of SV2A-F188A (Q7L0J3 65-742 F188A limits assumed): as the sequence (Q7L0J3 65-742 limits assumed, stated change not applied) above, with F124A counted along it
Method in brief: as §1

SV2A-G659C = SV2A-G659C (Homo sapiens, UniProt Q7L0J3, G659C); assay: 3H-LEV filter binding, concentration-response of UCB1244283
Chain of SV2A-G659C (Q7L0J3 65-742 G659C limits assumed): as the sequence (Q7L0J3 65-742 limits assumed, stated change not applied) above, with G595C counted along it

SV2A A308S mutant = SV2A A308S mutant (Homo sapiens, UniProt Q7L0J3, A308S); assay: 3H-LEV filter binding, concentration-response of UCB1244283; settings: 3H-LEV 3.3 µM
Chain of SV2A A308S mutant (Q7L0J3 65-742 A308S limits assumed): as the sequence (Q7L0J3 65-742 limits assumed, stated change not applied) above, with A244S counted along it
Method in brief: (§2)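 Membranes came from tsA201 cells transfected with PEI and harvested at 48–60 h. Cells expressed human SV2A mutants lacking residues 1–64, tagged C-terminally with mVenus/TwinStrep/His10. Equal protein per FSEC was used. Incubation was 45 min on ice with 3H-LEV 3.3 µM plus test compound, 1 nM–30 µM final. Nonspecific binding was set with 1 mM unlabeled PSL. Filtration used 1% PEI-soaked glass-fibre filters, with an ice-cold TBS150 wash, then scintillation counting. Assays were run in triplicate and fitted to a three-parameter log(agonist)–response curve.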

SV2A T465A mutant = SV2A T465A mutant (Homo sapiens, UniProt Q7L0J3, T465A); assay: as above; settings: 3H-LEV 3.3 µM
Chain of SV2A T465A mutant (Q7L0J3 65-742 T465A limits assumed): as the sequence (Q7L0J3 65-742 limits assumed, stated change not applied) above, with T401A counted along it
Method in brief: as §2

SV2A L655Q mutant = SV2A L655Q mutant (Homo sapiens, UniProt Q7L0J3, L655Q); assay: as above; settings: 3H-LEV 3.3 µM
Chain of SV2A L655Q mutant (Q7L0J3 65-742 L655Q limits assumed): as the sequence (Q7L0J3 65-742 limits assumed, stated change not applied) above, with L591Q counted along it
Method in brief: as §2

SV2A G659N mutant = SV2A G659N mutant (Homo sapiens, UniProt Q7L0J3, G659N); assay: as above; settings: 3H-LEV 3.3 µM
Chain of SV2A G659N mutant (Q7L0J3 65-742 G659N limits assumed): as the sequence (Q7L0J3 65-742 limits assumed, stated change not applied) above, with G595N counted along it
Method in brief: as §2

SV2A-D670A = SV2A-D670A (Homo sapiens, UniProt Q7L0J3, D670A); assay: 3H-LEV binding with or without UCB1244283, primary site mutant
Chain of SV2A-D670A (Q7L0J3 65-742 D670A limits assumed): as the sequence (Q7L0J3 65-742 limits assumed, stated change not applied) above, with D606A counted along it

SV2A-W300A = SV2A-W300A (Homo sapiens, UniProt Q7L0J3, W300A); assay: as above
Chain of SV2A-W300A (Q7L0J3 65-742 W300A limits assumed): as the sequence (Q7L0J3 65-742 limits assumed, stated change not applied) above, with W236A counted along it

SV2A [4] = settings: cited from earlier work
[5] = system: SV2A in human brain membranes; settings: cited from earlier work
sound-sensitive mice = settings: cited from earlier work
PSL-bound SV2A complex = settings: cited from earlier work
all SV2 members (SV2s) = settings: cited from earlier work
[6] = by slowing the rate of dissociation

Chain of SV2A (Homo sapiens, UniProt Q7L0J3) (Q7L0J3 65-742 limits assumed): as the sequence (Q7L0J3 65-742 limits assumed, stated change not applied) above

Cc1cnccc1CN1C[C@@H](c2cc(F)c(F)c(F)c2)CC1=O [UCB-J, (4R)-1-((3-Methyl-4-pyridinyl)methyl)-4-(3,4,5-trifluorophenyl)-2-pyrrolidinone]
Kd (SV2A [1]; in the absence of UCB1244283): 5.3 ± 0.8 nM | Kd (SV2A [1]; in the presence of saturating UCB1244283): 6 ± 1 nM

CCC[C@@H]1CC(=O)N([C@@H](CC)C(N)=O)C1 [BRV, (2S)-2-((4R)-2-oxo-4-propylpyrrolidin-1-yl)butanamide]
higher affinity for SV2A compared to SV2B and SV2C [2]: at least 100 fold

COc1ccccc1NC(=O)CC(C)Cc1cc(C)cc(C)c1 (centres unmarked) [UCB1244283, 4-(3,5-dimethylphenyl)-N-(2-methoxyphenyl)-3-methylbutanamide]
EC50 [3]: 700 ± 300 nM | increase in specific counts of 3H-LEV binding ([3]; saturating 3H-LEV (~4 µM), with vs without UCB1244283 30 µM): ~ 2 fold | EC50 (SV2A-F184A): 200 ± 40 nM | enhancement of EC50 for UCB1244283 compared to wild-type (SV2A-F184A; F184A mutant): ~ 3 fold | EC50 (SV2A-F188A): 70 ± 10 nM | enhancement of EC50 for UCB1244283 compared to wild-type (SV2A-F188A; F188A mutant): ~9 fold | EC50 (SV2A-G659C): 1000 ± 800 nM | reduction in Bmax of 3H-LEV binding compared to wild-type (SV2A-G659C; G659C mutant, with UCB1244283): ~ 4 fold | change in LEV binding on addition of UCB1244283 (SV2A A308S mutant): do not show a significant change in LEV binding | change in LEV binding on addition of UCB1244283 (SV2A T465A mutant): do not show a significant change in LEV binding | change in LEV binding on addition of UCB1244283 (SV2A L655Q mutant): do not show a significant change in LEV binding | change in LEV binding on addition of UCB1244283 (SV2A G659N mutant): do not show a significant change in LEV binding | effect on maximum specific binding (Bmax) of 3H-LEV (SV2A-D670A; UCB1244283 30 µM, 3H-LEV 3.3 µM, SV2A-D670A): does not enhance | effect on maximum specific binding (Bmax) of 3H-LEV (SV2A-W300A; UCB1244283 30 µM, 3H-LEV 3.3 µM, SV2A-W300A): does not enhance | increase in binding affinity for BRV on incubation of UCB1244283 with SV2A (SV2A [4]; [6]): 10 fold | increase in binding affinity for LEV on incubation of UCB1244283 with SV2A (SV2A [4]; [6]): 2.5 fold | increase in maximum binding capacity (Bmax) for BRV (SV2A [4]; with UCB1244283): 1.4 fold | increase in maximum binding capacity (Bmax) for LEV (SV2A [4]; with UCB1244283): twofold | effect of UCB1244283 on BRV binding [5]: increases both the Bmax and binding affinity | effect of UCB1244283 on LEV binding [5]: only increases the Bmax | protection against seizures (sound-sensitive mice): protection against both tonic and clonic seizures | binding to the PSL-bound SV2A complex (PSL-bound SV2A complex): does not bind

CC[C@@H](C(N)=O)N1CCCC1=O [LEV, 2S-(2-oxo-1-pyrrolidinyl)butanamide]
LEV binding to mutant (SV2A-D670A; D670A, with or without UCB1244283): unable to measure any significant LEV binding | LEV binding to mutant (SV2A-W300A; W300A, with or without UCB1244283): unable to measure any significant LEV binding | higher affinity for SV2A compared to SV2B and SV2C [2]: at least 100 fold

COCc1nn2c(CN3CC(CC(F)(F)Cl)CC3=O)c(C(F)(F)F)nc2s1 (single isomer, unassigned) [PSL]
affinity for all SV2 members (all SV2 members (SV2s)): nanomolar affinity
